We go through one compound from article PMC6522132 (Cell chemical biology, 2017).

For one assay, the target named is wt-EphA4 LBD (Homo sapiens, UniProt P54764). In words: Isothermal titration calorimetry. The class given is binding. As to conditions: result in words. For orientation: ITC needs no label: the signal is the heat of the interaction.
A further assay deals with EphA4-LBD (Homo sapiens, UniProt P54764). In words: NMR ligand titration. The class given is binding. As to conditions: result in words. Put shortly: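 Purified human EphA4 ligand-binding domain (LBD), 13Cε-methionine-labelled for the titration, in 50 mM potassium phosphate pH 6.5 with 100 mM NaCl, at 27 °C. 2D [13C,1H]- or [15N,1H]-HSQC spectra of 50 μM LBD were compared with and without test compound. The compound was titrated at 10–50 μM against a DMSO control, and binding was read as chemical-shift changes.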

The structures appear in SMILES notation.

Chain of wt-EphA4 LBD (P54764 30-209 limits assumed): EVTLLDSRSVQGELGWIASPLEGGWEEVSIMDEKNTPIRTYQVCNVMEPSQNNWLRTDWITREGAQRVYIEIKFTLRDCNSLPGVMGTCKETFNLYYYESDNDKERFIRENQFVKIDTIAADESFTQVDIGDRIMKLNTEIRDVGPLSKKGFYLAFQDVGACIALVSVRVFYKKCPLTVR
Chain of EphA4-LBD (P54764 30-209 limits assumed): as above

With `CC[C@H]1CN2CC[C@]3(C(=O)Nc4ccccc43)[C@@H]2C[C@@H]1/C(=C\OC)C(=O)OC` [rhyncophilin], on wt-EphA4 LBD, the “binding to EphA4-LBD in ITC assay” value was “inactive”. The “binding to EphA4-LBD in NMR assay” value at EphA4-LBD was “inactive”.
